Screens: PubChem, several laboratories
STEP block: inhibitors of human striatal-enriched phosphatase STEP. inhibition, % at 20 µM. actives 0.25% (n = 360,000). AID 588621. P54829. recombinant STEP, OMFP fluorogenic substrate, fluorescence;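 active = inhibition at 20 µM, scaled per plate between control wells, above about 37%, limit read from the data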
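System: STEP (striatal-enriched tyrosine phosphatase) enzyme, cell-free; medium: Bis-Tris pH 6.0 buffer with DTT, detergent; dosing: 20 µM, 1% DMSO; times: reaction 20 min, ambient temperature; detection: fluorescence, 480/540 nm; read-out basis: normalized % inhibition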
GRK2 inh: human GRK2 inhibition via aptamer displacement; P25098; bead flow cytometry, FAM-aptamer displacement from GRK2; inhibition of aptamer binding, % at 10 µM; actives 0.59% (n = 330,000);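 active = inhibition of aptamer binding above 40%, roughly 3 SD of noise, on plates passing a quality check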;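 note: median bead fluorescence of bound FAM aptamer so fluorescent compounds give negative values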
Scp1 inh: blocks human Scp-1 phosphatase activity; Recombinant Scp1, phosphopeptide, malachite green phosphate absorbance; Q9GZU7; inhibition, % at 20 µM; actives 0.88% (n = 340,000);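 active = inhibition above about 50% at 20 µM, limit read from the data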
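Test system: SCP-1 phosphatase catalytic domain, residues 76-261; measured by: colorimetric phosphate reagent with accelerator and stabiliser, absorbance at 630 nm; timing: enzyme reaction 45 min at room temperature, colour 5 min, stabilisation 30 min; also added: Phosphorylated 17-residue peptide substrate; compound dosing: one concentration, 20 µM, with 1.0% DMSO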
LMPTP inh: blocks human LMPTP phosphatase; recombinant LMPTP-A, OMFP fluorogenic substrate, fluorescence intensity; AID 651560; inhibition, % at 20 µM; actives 0.22% (n = 360,000); P24666;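 active = compounds that cut the enzyme signal by at least half of the control window in the single-dose screen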
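Test system – LMPTP-A enzyme · Amount – LMPTP-A at 0.625 nM final in the reaction · Buffer or medium – Bis-Tris pH 6.0, DTT, detergent · Reagent – OMFP 400 µM · Doses – single 20 µM dose · Schedule – reaction 50 min, room temperature, dark · Detection – fluorescence intensity of OMFP turnover product · Evaluation – percent inhibition versus substrate-only and uninhibited controls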
SUMO1 PPI mod: alters human SUMO1 binding to SIM partners; P63165; SUMO1 binding to a labelled peptide, TR-FRET, 1 h; inhibition, % at 20 µM; actives 0.33% (n = 360,000); AID 602429; in the data active = inhibition above about 37%
DNMT1 block: DNMT1 (human) enzyme inhibition; P26358; DNMT1 molecular beacon, Hinp1I cleavage, fluorescence; inhibition (reported as % activation of signal), % at 10 µM; actives 0.83% (n = 360,000); AID 588458; in the data active = inhibition above about 50%
Each line names hits and unclear results; the compound was inactive in the other large screens; ! = not confirmed by another sample. Most compounds without a hit are left out; they make up all but 2.1% or so of the library.

Nc1cccc2cc(S(=O)(=O)O)ccc12	Scp1 inh 62, DNMT1 block 62 (no result: GRK2 inh)
C#CCOCCOCCOCCNc1nc(N2CCN(C(=O)CCCCCCCCCCNC(=O)Cn3cc(CCCCCN)nn3)CC2)nc(N2CCN(C(=O)CCCCCCCCCCNC(=O)[C@H]([C@@H](C)CC)n3cc(CCCCN=C(N)N)nn3)CC2)n1	SUMO1 PPI mod 38.6
O=C(Nc1ccccc1)Nc1nnc(-c2ccccc2)s1	none
O=c1[nH]nc(CNc2ccc(O)cc2)c2ccccc12	SUMO1 PPI mod 55
N#CCCN(/N=C/c1cccnc1)C1=NS(=O)(=O)c2ccccc21	none
O=C(NCCC1=CCCCC1)C(=O)NCc1ccccc1	none
Cn1c2ccccc2c2cc(/C=N/NC(=O)c3cc(O)ccc3O)ccc21	Scp1 inh 59
O=C(COC(=O)c1ccc(Br)o1)Nc1ccc2[nH]c(=O)[nH]c2c1	SUMO1 PPI mod 39
O=C(NCc1ccccc1)[C@@H]1C[C@H]1[C@@H](NP(=O)(c1ccccc1)c1ccccc1)c1ccccc1	none (no result: GRK2 inh)
COc1cc(OC)c(NC(=O)c2cc3ccccc3cc2O)cc1Cl	none (no result: GRK2 inh)
CC1CCN(S(=O)(=O)N2CCC(C(=O)NC(C)c3ccccc3)CC2)CC1 (centres undefined)	none (no result: GRK2 inh, Scp1 inh)
Cc1cc(N2CCN(c3nc(-c4ccccc4)cs3)CC2)c2ccccc2n1	LMPTP inh 82
CCc1ccc(CNC(=O)Cc2ccc(NC(=O)C3=C(C)OCCS3)cc2)cc1	Scp1 inh 85
CC(C)[C@H]1CN=C2N(C[C@H](C)NC(=O)CCC3CCCCC3)[C@H](Cc3ccc(O)cc3)CN21	SUMO1 PPI mod 52.8
CCCc1nc2c(Cl)cc(C(F)(F)F)cn2c1Cc1ccc(OC)cc1C	none (no result: STEP block, GRK2 inh, Scp1 inh, DNMT1 block)
CCOC(=O)CNS(=O)(=O)c1cc(-c2nn(C)c(=O)c3ccccc23)ccc1C	Scp1 inh 61.5
COC(=O)c1cc(C(C)=O)c(C)[nH]c1=O	none
Cc1ccc(S(=O)(=O)N2CCOCC2)cc1C(=O)Nc1ccc(-c2cn3ccsc3n2)cc1	SUMO1 PPI mod 45.3
COC(=O)[C@@]12C[C@@H](CC(=O)NCCCCc3ccccc3)C(=O)N(Cc3cccc4ccccc34)C1=CCC(C)(C)C2	none (no result: STEP block, GRK2 inh, Scp1 inh, DNMT1 block)
CCc1ccc(S(=O)(=O)Nc2cc(SCC(=O)O)c(O)c3ccccc23)cc1	SUMO1 PPI mod 45
O=C(O)Cc1c[nH]c2ccccc12	none
CCOC(=O)c1ccc2c(c1)C1C=CCC1C(C(=O)O)N2 (centres undefined)	GRK2 inh 88.0 (no result: STEP block, Scp1 inh, LMPTP inh, SUMO1 PPI mod, DNMT1 block)
C[C@]12C=CC(=O)C=C1CC[C@@H]1C2=CC[C@]2(C)[C@@H](C(=O)CN3CCN(c4cc(N5CCCC5)nc(N5CCCC5)n4)CC3)CC[C@@H]12	DNMT1 block 61
CN(C(=O)COC(=O)c1ccc2c(c1)OCO2)C1CCCCC1	none
Cn1c(SCC(=O)CC(=O)Nc2ccccc2)nnc1-c1ccc(O)cc1	none
CCCCCC(=O)N1C[C@@H](n2cc(C3CC3)nn2)[C@H](O)C[C@@H]1c1ccc(C)cc1	none (no result: GRK2 inh, Scp1 inh)
CC1CCC(NC(=O)C(NS(=O)(=O)c2ccc(Br)cc2)C(C)C)CC1 (centres undefined)	none (no result: GRK2 inh, Scp1 inh)
O=C1C2CC=C(Cl)CC2C(=O)N1CCC[n+]1cccc2ccccc21 (centres undefined)	GRK2 inh 83.0
CCOc1ccc2nc(N/C(N)=N/C(=S)Nc3ccc(C)c(C)c3)nc(C)c2c1	GRK2 inh 94
Cc1ccc(OCC(=O)Nc2ccccc2-c2ccccc2)cc1	none
O=C(CCN1C(=O)/C(=C/c2ccccc2Cl)SC1=S)NC1C=CS(=O)(=O)C1 (centres undefined)	DNMT1 block 54
Cc1cc2cc(C)c(NCCNC(=O)c3cccs3)nc2cc1C	SUMO1 PPI mod 50
C/C(=N\NC(=O)Nc1ccccc1)c1ccc2ccccc2c1	GRK2 inh 100.0
c1ccc(Nc2c(-c3ccco3)nc3ccccn23)cc1	none
